The values that follow come from ChEMBL document CHEMBL1128460, “Design, synthesis, and structure-activity relationships of a new series of alpha-adrenergic agonists: spiro[(1,3-diazacyclopent-1-ene)-5,2'-(1',2',3',4'- tetrahydronaphthalene)]” (J Med Chem, 1995).

The species named for assay [1] is Canis familiaris. Put plainly: Effective concentration for the agonist in the isolated blood vessel using in vitro saphenous vein. Conditions: Canis lupus familiaris. The format is functional. The method, boiled down: (§1)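 Vessel segments from mongrel dogs (15–25 kg) anesthetized with pentobarbital (30 mg/kg iv), mounted for isometric tension in physiological saline. Equilibrated 90 min with bath changes every 30 min, rauwolscine (10^-7 M) present throughout. Primed with KCl (100 mM), then phenylephrine (1 µM). Agonist concentration–response curves run at half-log steps, giving EC50 (µM) and Emax as % of phenylephrine maximum; mean ±SD.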

For assay [2], the species on record is Canis familiaris. As to the kind of experiment: Maximal contractile response obtained with the agonist (expressed as a percentage of the maximal contraction to phenylephrine in the dog femoral artery). The format is functional, Canis lupus familiaris. In outline:
as §1

Assay [3] deals with T1, Adrenergic receptor alpha (Rattus norvegicus) (UniProt P15823+P23944+P43140+P22086+P19328+P22909). As to the kind of experiment: Alpha adrenergic activity was evaluated as concentration (iv) which increases the arterial pressure by 20 mmHg in the pithed rat. The format is functional, organism-based. The following applies: Artery.
The nature of assay [4]: Ratio of C20 (pithed rat) to that of EC50 (saphenous vein). It is filed as functional.
A short description of assay [5]: Ratio of C20 obtained in the absence or presence of [C20 ( 0.1 mg of prazosin ) / C20 (control)]. The format is functional. The method, boiled down:
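Pithed rats pretreated with tertatolol (100 mg/kg), then 10 min later with prazosin (100 µg/kg). Cumulative iv agonist doses given another 10 min later at 20 s intervals. Arterial pressure recorded, C20 (dose giving +20 mmHg) determined. Ratio calculated as C20(prazosin)/C20(control); 3–6 determinations.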

Assay [6] addresses T1, Adrenergic receptor alpha (Rattus norvegicus). As to the kind of experiment: Alpha adrenergic activity was evaluated as maximal pressure response caused by agonist, expressed in mmHg (the maximum obtained with phenylephrine is 150 mmHg). The format is functional.
The species named for assay [7] is Canis familiaris. Put plainly: Maximal contractile response obtained with the agonist (expressed as a percentage of the maximal contraction to phenylephrine in the dog saphenous vein). The format is functional, Canis lupus familiaris. The method, boiled down: as §1
A short description of assay [8]: Ratio of C20 obtained in the absence or presence of [C20 (1 mg of yohimbine.) / C20 (control)]. It is filed as functional. The method, boiled down: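 Pithed rat arterial pressure assay with tertatolol (100 mg/kg) pretreatment, then yohimbine (1 mg/kg) 10 min later. Cumulative iv agonist doses given at 20 s intervals after a further 10 min, C20 (+20 mmHg dose) obtained. Ratio expressed as C20(yohimbine)/C20(control); 3–6 determinations.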

Assay [9] is filed under the species Canis familiaris. Put plainly: Effective concentration for the agonist in the isolated blood vessel using in vitro femoral artery. It is filed as functional. The following applies: Canis lupus familiaris. In outline:
as §1

Each structure is given as a SMILES string.

A word on the EC50: it is the concentration that produces a half-maximal response. Low readings indicate an effect from little substance, high ones a need for much substance. As for `Clc1ccc2c(c1)CCC1(CN=CN1)C2` (configuration not stated), the EC50 in assay [1] is 6 µM. The same compound gave an Emax in [2] of 0. In assay [3], this compound came in with a C20 of 6.3 µg/kg. Further, the Ratio is 1.05 in assay [4] and 2.8 in assay [5]. In [6], this compound gave a Max of 120 mmHg.

Take `Clc1ccc2c(c1)CC1(CC2)CN=CN1` (configuration not stated): the response in assay [1] was half-maximal at 5.5 µM (EC50). Besides, the results for the Emax in [2] and in assay [7] were 0 and 72, respectively. Besides, the C20 in [3] came out at 6.3 µg/kg. In addition, the Ratio worked out at 1.15 in assay [4], 2.6 in assay [5] and 5.8 in assay [8]. In [6], the Max came out at 116 mmHg.

On to `Cc1cc(C)c2c(c1)CC1(CC2)CN=CN1` (configuration not stated), for which the EC50 worked out at 0.8 µM in assay [9] and 2.9 µM in [1]. In addition, the Emax in assay [2] is given as 5; in assay [7], 66. For the same compound, in assay [3], the C20 was determined as 20 µg/kg. Besides, the Ratio in assay [4] was found to be 25; in assay [5], 2.9; in [8], 2.8. Further, in assay [6], the Max was determined as 91 mmHg.

`CC(C)c1ccc2c(c1)CC1(CC2)CN=CN1` (configuration not stated): it took 4.3 µM to reach a half-maximal effect in assay [1] (EC50). Besides, the figures for the Emax in [2] and in [7] were 0 and 53, respectively. In assay [3], the C20 was determined as 245 µg/kg. For the same compound, the Ratio is 57 in [4], 2.9 in [5] and 2.9 in [8]. In assay [6], this compound came in with a Max of 66 mmHg.

Regarding `Fc1ccc2c(c1)CC1(CC2)CN=CN1` (configuration not stated), in assay [1], the EC50 turned out to be 11 µM. In addition, the Emax in [2] amounted to 8; in assay [7] it was 67. Further, the C20 in assay [3] was 7.8 µg/kg. The values for the Ratio in assay [4], in assay [5] and in [8] were 0.71, 5 and 7.7, respectively. This compound gave a Max in assay [6] of 108 mmHg.

In assay [1], `Cc1cc2c(cc1C)CC1(CC2)CN=CN1` (configuration not stated) registered an EC50 of 2.7 µM. Further, the Emax in assay [2] came out at 0; in assay [7], 64. This compound returned a C20 in assay [3] of 37 µg/kg. The values for the Ratio in assay [4], in [5] and in assay [8] were 14, 0.5 and 2.5, respectively. In assay [6], this compound had a Max of 72 mmHg.
